Assay results from ChEMBL document CHEMBL1125112, “Antitumor imidazotetrazines. 20. Preparation of the 8-acid derivative of mitozolomide and its utility in the preparation of active antitumor agents” (1990).

Tests used:
[1] = test system: L1210; test: In vivo antitumor activity against the L1210 leukemia cell line in mouse species B6D2F1 after intraperitoneal administration (inoculum cells-10E5,ip) at the dose of 200 mg/kg; format: functional
[2] = test system: L1210; test: In vivo antitumor activity against the L1210 leukemia cell line in mouse species B6D2F1 after intraperitoneal administration (inoculum cells-10E5,ip) at the dose of 50 mg/kg; format: functional
[3] = test system: L1210; test: In vivo antitumor activity against the L1210 leukemia cell line in mouse species B6D2F1 after intraperitoneal administration (inoculum cells-10E5,ip) at the dose of 100 mg/kg; format: functional
[4] = test system: L1210; test: In vivo antitumor activity against the L1210 leukemia cell line in mouse species B6D2F1 after intraperitoneal administration (inoculum cells-10E5,ip) at the dose of 100 mg/kg on 7th day; format: functional
[5] = test system: L1210; test: In vivo antitumor activity against the L1210 leukemia cell line in mouse species B6D2F1 after intraperitoneal administration (inoculum cells-10E5,ip) at the dose of 200 mg/kg on 7th day; format: functional
[6] = test system: L1210; test: In vivo antitumor activity against the L1210 leukemia cell line in mouse species B6D2F1 after intraperitoneal administration (inoculum cells-10E5,ip) at the dose of 50 mg/kg on 7th day; format: functional
[7] = test system: TLX-5; test: In vivo antitumor activity against the TLX5 lymphoma cell line in mouse species CBA/CA after intraperitoneal administration (inoculum cells-2x10E5,sc) at the dose of 10 mg/kg; format: functional
[8] = test system: TLX-5; test: In vivo antitumor activity against the TLX5 lymphoma cell line in mouse species CBA/CA after intraperitoneal administration (inoculum cells-2x10E5,sc) at the dose of 160 mg/kg; format: functional
Summary of the method: (§1)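 CBA/CA mice were inoculated with 2 × 10^5 TLX5 lymphoma cells. Drug given intraperitoneally in 10% Me2SO in arachis oil, 5 mice per dose, and the experiment lasted 60 days. Survivors at 60 days were recorded. T/C % = mean death day of treated animals / mean death day of control animals.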

[9] = test system: TLX-5; test: In vivo antitumor activity against the TLX5 lymphoma cell line in mouse species CBA/CA after intraperitoneal administration (inoculum cells-2x10E5,sc) at the dose of 20 mg/kg; format: functional; summary of the method: as §1
[10] = test system: TLX-5; test: (§2) In vivo antitumor activity against the TLX5 lymphoma cell line in mouse species CBA/CA after intraperitoneal administration (inoculum cells-2x10E5,sc) at the dose of 40 mg/kg; format: functional; summary of the method: as §1
[11] = test system: TLX-5; test: In vivo antitumor activity against the TLX5 lymphoma cell line in mouse species CBA/CA after intraperitoneal administration (inoculum cells-2x10E5,sc) at the dose of 80 mg/kg; format: functional; summary of the method: as §1
[12] = test system: TLX-5; test: In vivo antitumor activity against the TLX5 lymphoma cell line in mouse species CBA/CA after intraperitoneal administration (inoculum cells-2x10E5,sc) at the dose of 10 mg/kg on 5th day; format: functional
[13] = test system: TLX-5; test: In vivo antitumor activity against the TLX5 lymphoma cell line in mouse species CBA/CA after intraperitoneal administration (inoculum cells-2x10E5,sc) at the dose of 160 mg/kg on 5th day; format: functional
[14] = test system: TLX-5; test: In vivo antitumor activity against the TLX5 lymphoma cell line in mouse species CBA/CA after intraperitoneal administration (inoculum cells-2x10E5,sc) at the dose of 20 mg/kg on 5th day; format: functional
[15] = test system: TLX-5; test: (§3) In vivo antitumor activity against the TLX5 lymphoma cell line in mouse species CBA/CA after intraperitoneal administration (inoculum cells-2x10E5,sc) at the dose of 40 mg/kg on 5th day; format: functional
[16] = test system: TLX-5; test: In vivo antitumor activity against the TLX5 lymphoma cell line in mouse species CBA/CA after intraperitoneal administration (inoculum cells-2x10E5,sc) at the dose of 80 mg/kg on 5th day; format: functional
[17] = test system: TLX-5; test: In vivo antitumor activity against the TLX5 lymphoma cell line in mouse species CBA/CA after intraperitoneal administration (inoculum cells-2x10E5,ip) at the dose of 80 mg/kg; format: functional; summary of the method: as §1
[18] = test system: TLX-5; test: In vivo antitumor activity against the TLX5 lymphoma cell line in mouse species CBA/CA after intraperitoneal administration (inoculum cells-2x10E5,ip) at the dose of 160 mg/kg on 5th day; format: functional
[19] = test system: TLX-5; test: In vivo antitumor activity against the TLX5 lymphoma cell line in mouse species CBA/CA after intraperitoneal administration (inoculum cells-2x10E5,ip) at the dose of 320 mg/kg on 5th day; format: functional
[20] = test system: TLX-5; test: In vivo antitumor activity against the TLX5 lymphoma cell line in mouse species CBA/CA after intraperitoneal administration (inoculum cells-2x10E5,ip) at the dose of 80 mg/kg on 5th day; format: functional
[21] = test system: TLX-5; test: In vivo antitumor activity against the TLX5 lymphoma cell line in mouse species CBA/CA after intraperitoneal administration (inoculum cells-2x10E5,sc) at the dose of 160 mg/kg
[22] = test system: L1210; test: In vivo antitumor activity against the L1210 leukemia cell line in mouse species B6D2F1 after peroral administration (inoculum cells-10E5,iv) at the dose of 200 mg/kg; format: functional; details: route oral
[23] = test system: L1210; test: In vivo antitumor activity against the L1210 leukemia cell line in mouse species B6D2F1 after peroral administration (inoculum cells-10E5,iv) at the dose of 100 mg/kg; format: functional; details: route oral
[24] = test system: L1210; test: In vivo antitumor activity against the L1210 leukemia cell line in mouse species B6D2F1 after peroral administration (inoculum cells-10E5,iv) at the dose of 50 mg/kg; format: functional; details: route oral
[25] = test system: L1210; test: In vivo antitumor activity against the L1210 leukemia cell line in mouse species B6D2F1 after peroral administration (inoculum cells-10E5,iv) at the dose of 100 mg/kg on 7th day; format: functional; details: route oral
Summary of the method: (§4)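 B6D2F1 mice were inoculated with 10^5 L1210 leukemia cells, ip or iv as the line states. Compound was given orally as a suspension in 1% (carboxymethyl)cellulose in water, dosed on day 1 or 3, over 28–39 days. T/C% = mean death day of treated/mean death day of controls. Survivors to the end were counted in groups of 7–8.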

[26] = test system: L1210; test: In vivo antitumor activity against the L1210 leukemia cell line in mouse species B6D2F1 after peroral administration (inoculum cells-10E5,iv) at the dose of 200 mg/kg on 7th day; format: functional; details: route oral; summary of the method: as §4
[27] = test system: L1210; test: In vivo antitumor activity against the L1210 leukemia cell line in mouse species B6D2F1 after peroral administration (inoculum cells-10E5,iv) at the dose of 50 mg/kg on 7th day; format: functional; details: route oral; summary of the method: as §4
[28] = test system: TLX-5; test: as §3; format: functional; summary of the method: as §1; remark: listed apart in the source
[29] = test system: TLX-5; test: In vivo antitumor activity against the TLX5 lymphoma cell line in mouse species CBA/CA after intraperitoneal administration (inoculum cells-2x10E5,sc) at the dose of 320 mg/kg on 5th day; format: functional
[30] = test system: TLX-5; test: as §2; format: functional; remark: listed apart in the source
Summary of the method: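 CBA/CA mice were implanted sc with 2 × 10^5 TLX5 lymphoma cells. Compound was given ip on day 3 in 10% Me2SO in arachis oil, over 60 days, in groups of 5. T/C% = mean death day of treated/mean death day of controls. Survivors to day 60 were counted.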

For CCOC(=O)c1ncn2c(=O)n(CCCl)nnc12, the T/C [1] was 137%, the T/C [2] was 113% and the T/C [3] was 120%. It also gave a Survivors [4] of 0, a Survivors [5] of 0 and a Survivors [6] of 0. It also gave a T/C [7] of 89%, a T/C [8] of 113% and a T/C [9] of 98%. For the same molecule, the T/C [10] was 104%, the T/C [11] was 91% and the Survivors [12] was 0. For the same molecule, the Survivors [13] was 0, the Survivors [14] was 0 and the Survivors [15] was 0. For the same molecule, the Survivors [16] was 0.

For O=C(NNc1ccccc1)c1ncn2c(=O)n(CCCl)nnc12, the T/C [17] was 107%, the Survivors [18] was 0 and the Survivors [19] was 0. The Survivors [20] was 0 and the T/C [21] was 169%.

Molecule CONC(=O)c1ncn2c(=O)n(CCCl)nnc12 has a T/C [22] of 205%, a T/C [23] of 179% and a T/C [24] of 117%. The Survivors [25] was 0, the Survivors [26] was 0 and the Survivors [27] was 0. The T/C [8] was greater than 325%, the T/C [9] was 103% and the T/C [28] was 116%. The T/C [11] was 185%, the Survivors [13] was 3 and the Survivors [14] was 0. For the same molecule, the Survivors [29] was 0, the Survivors [30] was 0 and the Survivors [16] was 0.
